From PubChem BioAssay
Sampled rows, rich in hits. Any-hit rate of the full collection: about 5.8%.
IDH1 mut inh = blocks human IDH1 R132H reductase activity | diaphorase/resazurin fluorescence, 60 min | O75874 | 0.18% of 70,000 active | inhibition, % at 10 µM; in the data active = inhibition above about 34%; inconclusive = no clear call, values can overlap the other calls; inactive = below about 11%;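 note: 0% = DMSO and 100% = no enzyme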
T cruzi growth-1 = inhibitors of T. cruzi proliferation; T. cruzi beta-gal in NIH3T3, GalScreen luminescence, 90 h; inhibition, % at 8.34 µM; AID 624255; 5.9% of 77,000 active;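 active = mean inhibition above about 93%, with at least 55% of replicates each passing it, limit read from the data, passing the limit was not always enough; inconclusive = only one of those two conditions holds; inactive = neither condition holds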
Pf Dd2 inh = P. falciparum Dd2 growth inhibition. activity change, % at 10 µM. SYBR Green, 72 h; stronger effect = lower value. 2.3% of 94,000 active; in the data active = activity change below about -80%; inconclusive = no clear call, values can overlap the other calls
KDM4C inh = KDM4C (human) demethylase inhibition; 0.15% of 96,000 active; Q9H3R0; AID 720574; GST-KDM4C 2-372, H3K9me3 peptide, LANCE TR-FRET; inhibition, % at 12.5 µM;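 active = mean replicate inhibition above about 25%, with at least 55% of replicates also reaching it, limit read from the data, passing the limit was not always enough; inconclusive = only one of those two conditions met; inactive = neither condition met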
Target sequence (Q9H3R0 2-372 limits assumed): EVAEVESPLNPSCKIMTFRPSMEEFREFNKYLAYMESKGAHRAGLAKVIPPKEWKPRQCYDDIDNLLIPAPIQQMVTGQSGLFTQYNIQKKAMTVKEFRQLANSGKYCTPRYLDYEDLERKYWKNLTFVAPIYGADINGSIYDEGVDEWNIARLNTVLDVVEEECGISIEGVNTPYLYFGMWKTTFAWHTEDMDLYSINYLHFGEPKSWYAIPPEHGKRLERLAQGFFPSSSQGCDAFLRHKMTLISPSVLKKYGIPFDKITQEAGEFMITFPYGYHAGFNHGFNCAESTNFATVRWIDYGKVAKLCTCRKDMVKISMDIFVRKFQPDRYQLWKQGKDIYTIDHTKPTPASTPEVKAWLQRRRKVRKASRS
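Material: N-terminal GST-fused human GASC-1 (KDM4C) fragment, residues 2-372. Input: 10 nM enzyme. Incubation: enzyme reaction 30 min, then detection 60 min, both room temperature. Doses: one test concentration per compound. Read-out basis: inhibition from TR-FRET ratio decrease. Detection: LANCE TR-FRET, excitation 340 nm, emissions 618 and 671 nm.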
T cruzi growth-2 = inhibitors of T. cruzi proliferation. 72% of 5,600 active. inhibition, % at 8.35 µM. shares compounds with T cruzi growth-1. T. cruzi beta-gal in NIH3T3, GalScreen luminescence, 90 h. AID 651739;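 active = mean replicate inhibition above about 95% and at least 55% of replicates individually reaching it, limit read from the data; inconclusive = only one of the two criteria is met; inactive = neither criterion is met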
T cruzi growth-3 = Trypanosoma cruzi proliferation inhibition. shares compounds with T cruzi growth-1. T. cruzi beta-gal in NIH3T3, GalScreen luminescence, 90 h. inhibition, % at 2.09 µM. 21% of 5,600 active. AID 651740;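 active = mean inhibition above about 95%, with at least 55% of replicates also reaching it, limit read from the data; inconclusive = meets just one of the two conditions; inactive = meets neither condition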;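 note: plate controls were neutral control median for no effect and positive control median for full effect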
NIH3T3 tox = kills mouse NIH/3T3 fibroblasts. NIH/3T3 viability, CellTiter-Glo ATP luminescence, 90 h. 14% of 5,600 active. AID 651742. shares compounds with T cruzi growth-1. cytotoxicity (signal decrease), % at 8.35 µM;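 active = mean signal decrease across replicates above about 35% based on untreated-well scatter, with enough replicates individually passing, limit read from the data; inconclusive = no rule stated though some were filed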;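 note: 0% = median of neutral control wells and 100% = median of positive control wells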
NIH3T3 tox 2 = NIH/3T3 (mouse) viability loss; shares compounds with T cruzi growth-1; NIH/3T3 viability, CellTiter-Glo ATP luminescence, 90 h; inhibition, % at 24.9 µM; 56% of 5,600 active; AID 651744;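 active = mean loss of cell viability signal at or above a set limit, and enough replicates individually reaching it; inconclusive = meets only the mean limit or only the replicate share; inactive = meets neither condition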;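 note: 0% = median of neutral control wells and 100% = median of positive control wells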
* marks the source's active call; other numbers are inactive results; u = inconclusive; x = no result given; ! = repeats disagree.

SMILES	IDH1 mut inh	T cruzi growth-1	Pf Dd2 inh	KDM4C inh	T cruzi growth-2	T cruzi growth-3	NIH3T3 tox	NIH3T3 tox 2
C[C@H](O)C#Cc1ccc([C@@H]2[C@H]3CN(C(=O)c4ccc5c(c4)OCO5)CCCCN3[C@H]2CO)cc1	x	33	17	2	x	x	x	x
C[C@@H]1CCCCO[C@@H](CN(C)Cc2ccc(C(F)(F)F)cc2)[C@@H](C)CN([C@@H](C)CO)C(=O)c2cc(NC(=O)C3CCCCC3)ccc2O1	2	u	-26	-1	102*	59	3	-20
C[C@H](CO)N1C[C@H](C)[C@H](CN(C)S(=O)(=O)c2ccc(F)cc2)Oc2cc(C3=CCCCC3)ccc2S1(=O)=O	x	118*	-64	-1	101*	105*	46*	62*
COC(=O)CCC(=O)Nc1ccc(S(N)(=O)=O)cc1	1	x	x	x	x	x	x	x
O=C(Nc1cc(Cl)cc(Cl)c1)N[C@H]1CC[C@H](CCNS(=O)(=O)c2cccc(F)c2)O[C@H]1CO	0	176*	5	0	104*	48	33	57*
C[C@H](CO)N1C[C@H](C)[C@H](CN(C)Cc2ccc(-c3ccccc3)cc2)Oc2cc(C#CC(C)(C)O)ccc2S1(=O)=O	x	122*	-54	-2	92	116*	51*	104*
O=C(CCN1CCCCC1)N[C@@H]1CC[C@H](CCNS(=O)(=O)c2ccccc2)O[C@H]1CO	0	-1	4	0	x	x	x	x
CCCC#Cc1ccc2c(c1)O[C@@H](CN(C)S(=O)(=O)c1cccc(F)c1)[C@@H](C)CN([C@@H](C)CO)S2(=O)=O	0	121*	-55	-2	105*	102*	20	84*
COc1cccc(C#Cc2ccc([C@H]3[C@H](C#N)N(C(=O)C4CC4)[C@H]3CO)cc2)c1	x	104*	-39	-4	106*	76	6	42*
C[C@@H]1CN([C@H](C)CO)S(=O)(=O)c2ccc(C3=CCCC3)cc2O[C@H]1CN(C)C(=O)C1CCC1	5	111*	-43	3	71	20	20	24*
CCCC(=O)N1CC2(CCN(C(=O)C3CC3)CC2)c2c(n(C)c3cc(OC)ccc23)[C@@H]1CO	x	x	-9	0	x	x	x	x
C[C@H](O)C#Cc1ccc2c(c1)O[C@H](CN(C)C(=O)Cc1ccccn1)[C@H](C)CN([C@H](C)CO)S2(=O)=O	x	39	7	2	x	x	x	x
COc1ccc(-c2cnc3c(c2)C(=O)N([C@@H](C)CO)C[C@@H](C)[C@H](CN(C)C(=O)NC2CCCC2)O3)cc1	-1	14	-22	3	x	x	x	x
CN(C)C(=O)c1cccc(-c2ccc3c(c2)[C@H]2[C@H](CCN2C(=O)c2cccc(F)c2)[C@@H](CO)N3C)c1	x	99*	-13	3	103*	41	5	8
COc1ccc(NC(=O)Nc2ccc3c(c2)C(=O)N([C@@H](C)CO)C[C@@H](C)[C@@H](CN(C)S(=O)(=O)c2ccc(C)cc2)OCCCC[C@@H](C)O3)cc1	-2	97*	-60	-3	104*	31	-24	-11
Cc1cccc(-c2ccc(C3[C@@H]4CN(C(=O)c5ccncc5)C[C@H]3N4)cc2)c1 (stereo partly drawn)	x	x	-9	0	x	x	x	x
C[C@@H]1CN([C@@H](C)CO)C(=O)c2cc(NC(=O)NC3CCCCC3)ccc2O[C@H]1CN(C)Cc1ccc(Cl)c(Cl)c1	6	u	3	0	111*	43	8	3
Cc1ccc(NC(=O)Cn2c(-c3nonc3N)nc3ccccc32)cc1Cl	0	x	x	x	x	x	x	x
COc1ccc(S(=O)(=O)N(C)C[C@@H]2Oc3cc(C#CC4CCCCC4)ccc3S(=O)(=O)N([C@@H](C)CO)C[C@@H]2C)cc1	1	111*!	-84*!	3	92	78	-10	59*
CC(C)C#Cc1ccc2c(c1)O[C@@H](CN(C)C(=O)c1cccc(F)c1)[C@@H](C)CN([C@@H](C)CO)S2(=O)=O	0	95	-72	0	x	x	x	x
C[C@@H]1CN([C@H](C)CO)C(=O)c2cc(C#Cc3ccccc3F)cnc2O[C@H]1CN(C)S(=O)(=O)c1ccccc1F	-6	114*	-43	-1	110*	90	39*	u
COCc1cn(CC[C@H]2CC[C@H](NC(=O)Nc3ccc4c(c3)OCO4)[C@H](CO)O2)nn1	0	-2	17	x	x	x	x	x
C[C@H](CO)N1C[C@H](C)[C@H](CN(C)S(=O)(=O)c2cccs2)OCCCC[C@H](C)Oc2ccc(NC(=O)Nc3ccc(F)cc3)cc2C1=O	2	92	-28	-1	x	x	x	x
CCCNC(=O)C[C@@H]1C[C@H]2c3cc(NC(=O)C4CCC4)ccc3O[C@H]2[C@@H](CO)O1	0	-13	7	0	x	x	x	x
COc1cccc(S(=O)(=O)Nc2ccc3c(c2)[C@@H]2C[C@H](CC(=O)N[C@@H](C)c4ccccc4)O[C@H](CO)[C@@H]2O3)c1	-1	x	-16	24	x	x	x	x
SMILES	IDH1 mut inh	T cruzi growth-1	Pf Dd2 inh	KDM4C inh	T cruzi growth-2	T cruzi growth-3	NIH3T3 tox	NIH3T3 tox 2
C/C=C/c1ccc(C2[C@@H]3CN(C(=O)Nc4ccc5c(c4)OCO5)C[C@H]2N3)cc1 (stereo partly drawn)	x	x	-37	4	x	x	x	x
Cc1ccccc1-c1ccc([C@H]2[C@H](CO)N3CCCCN(C(=O)CN4CCOCC4)C[C@@H]23)cc1	x	102*	-4	-1	87	70	14	23
C[C@@H]1CN([C@@H](C)CO)C(=O)c2ccccc2-c2ccccc2CO[C@@H]1CN(C)Cc1ccc(C(=O)O)cc1	-4	25	-25	-2	x	x	x	x
C[C@@H]1CN([C@H](C)CO)S(=O)(=O)c2ccc(C#CC3CC3)cc2O[C@@H]1CN(C)C(=O)Cc1ccncc1	x	u	-42	-1	102*	68	17	16
C[C@H]1CCCCO[C@@H](CN(C)Cc2ccc(C(F)(F)F)cc2)[C@@H](C)CN([C@@H](C)CO)C(=O)c2cc(NC(=O)Nc3cccc4ccccc34)ccc2O1	x	u	-27	-1	108*	108*	10	11
C[C@@H]1CCCCO[C@H](CN(C)Cc2ccc(C(F)(F)F)cc2)[C@H](C)CN([C@H](C)CO)C(=O)c2cc(NC(=O)C3CCCCC3)ccc2O1	x	u	-37	-4	96*	110*	-3	14
CCCC#Cc1ccc2c(c1)O[C@@H](CN(C)S(=O)(=O)c1cccc(F)c1)[C@H](C)CN([C@H](C)CO)S2(=O)=O	0	123*	-22	-2	106*	84	51*	96*
